Source: PMC5652303 (European journal of medicinal chemistry, 2017)
Values joined by “and” are separate entries in the source; they are usually repeats but may differ in a detail not shown here. Identical values can stand only once.

Assays:
49-mer DNA duplex 25 = test: H2O2-induced DNA interstrand cross-link; type: biochemical; details: for DNA ICL cross-linking yield without H2O2: no H2O2, duplex 25, pH 8 phosphate buffer; for Kinetics of ICL formation: Time of completion: phosphate buffer pH 8; for ICL formation rate constant relative to 1a: rate constants of Table 1
In short: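 The 32P-labelled strand (0.5 µM) was annealed to 1.5 equiv of complement at 65 °C for 3 min in 10 mM potassium phosphate pH 7 with 100 mM NaCl, then cooled slowly overnight. Duplex, NaCl, potassium phosphate (pH 6–8), H2O2 and compound (100 µM–2 mM, in CH3CN) were incubated 24 h; some runs went 48 h. Reactions were quenched with 90% formamide loading buffer and run on 20% denaturing PAGE with phosphorimaging. Yields were corrected for the no-H2O2 control.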

[1] = Monomer reaction with H2O2 by NMR analysis; type: physicochemical; details: for Disappearance of starting materials: Time of completion / Disappearance of starting materials: kobs / QM formation: Time of completion / QM formation: kobs: DMSO/deuterated phosphate buffer pH 8 (3:2), with H2O2; for Time to completion of reaction with H2O2 (oxidative deboronation): phosphate buffer pH 8 in D2O/DMSO 2:3, SI Figures S14, 15, 17, 18
normal lymphocytes = test: Viability of normal lymphocytes, annexin/PI binding assay; type: cell-based, human; details: healthy donors (n=2), 10 µM, 24 hours
In short: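 Lymphocytes were separated from healthy donors' peripheral blood on a Ficoll-hypaque gradient and suspended in RPMI with 10% autologous plasma. After compound exposure, the percentage of viable cells was scored by annexin V/propidium iodide binding.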

[2] = tested on: ovarian cancer SKOV3 cell; test: Cytotoxicity in SKOV3 cells; type: cell-based; details: for IC50: Homo sapiens, SK-OV-3; for Cytotoxicity (initial test): SKOV3 cells
In short: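 Cells grown in RPMI 1640 with 5% FBS and 2 mM L-glutamine, seeded at 5,000–10,000 cells/well in 384-well plates, and left 2–3 h at 37 °C, 5% CO2. Compounds were made as 20 mM DMSO stocks and serially diluted 2-fold ten times, then added at 1:100. After 48 h, viability was read by CellTiter-Glo luminescence after 10 min at room temperature. IC50 came from four-parameter nonlinear regression.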

[3] = tested on: H2AX phosphorylation at Ser139; test: DNA damage response: H2AX phosphorylation in CLL lymphocytes, flow cytometry; type: cell-based, human; details: 10 µM, 24 hours
In short: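 Lymphocytes were isolated from CLL patients' peripheral blood on a Ficoll-hypaque gradient and held in RPMI with 10% autologous plasma. After compound exposure, cells were washed in PBS, fixed in ice-cold 70% ethanol and stored at −20 °C. They were then permeabilised, stained with FITC anti-H2AX Ser139 antibody, and analysed by flow cytometry.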

[4] = Chemical stability of the compounds; type: physicochemical; details: for Hydrolysis of the acetate group: NMR, phosphate buffer pH 8 in D2O/DMSO 2:3, before addition of H2O2
[5] = tested on: 60 human cancer cell lines; test: NCI DTP in vitro cancer cell screen; type: cell-based; details: 10 µM, most of the 60 cell lines
In short: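 NCI DTP screen. Human tumour cell lines were grown in RPMI 1640 with 5% FBS and 2 mM L-glutamine. Cells were plated in 96-well plates at 5,000–40,000 cells/well, set by each line's doubling time, and treated at a single 10 µM dose.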

breast cancer MDA-MB-468 = test: Cytotoxicity towards tumor cells; type: cell-based; details: Homo sapiens, MDA-MB-468, 48 h

| Compound | DNA ICL cross-linking yield without H2O2 (49-mer DNA duplex 25; 2 mM compound, 37 °C) | Kinetics of ICL formation: Time of completion (49-mer DNA duplex 25) | Disappearance of starting materials: Time of completion [1] | Disappearance of starting materials: kobs [1] | QM formation: Time of completion [1] | QM formation: kobs [1] | Toxicity to normal lymphocytes (normal lymphocytes) | IC50 [2] | Induction of DNA damage response (H2AX phosphorylation) [3] | Cytotoxicity (initial test) [2] | Hydrolysis of the acetate group [4] | Chemical stability [4] | also measured |
| --- | --- | --- | --- | --- | --- | --- | --- | --- | --- | --- | --- | --- | --- |
| CC1(C)OB(c2c(CBr)cccc2CBr)OC1(C)C [1a] | 0% | 600 min | 60 min | 39.0 ± 1.5 10^−5 s^−1 | 60 min | 9.5 ± 0.2 10^−5 s^−1 | no significant toxicity | 6.3 µM | induction of DNA damage response | – | – | – | – |
| CC(=O)OCc1cccc(COC(C)=O)c1B1OC(C)(C)C(C)(C)O1 [1b, (2-(4,4,5,5-Tetramethyl-1,3,2-dioxaborolan-2-yl)-1,3-phenylene)bis(methylene) diacetate] | – | – | 240 min | 19.4 ± 1.2 10^−5 s^−1 | 240 min | – | – | – | – | not cytotoxic | hydrolyzed prior to addition of H2O2 | – | – |
| COc1cc(CBr)c(B2OC(C)(C)C(C)(C)O2)c(CBr)c1 [2a, 2-(2,6-Bis(bromomethyl)-4-methoxyphenyl)-4,4,5,5-tetramethyl-1,3,2-dioxaborolane] | – | 240 min | 42 min | 56.7 ± 4.3 10^−5 s^−1 | 50 min | 38.3 ± 2.2 10^−5 s^−1 | no significant toxicity | 5.2 µM | induction of DNA damage response | – | – | chemically stable | ICL formation rate constant relative to 1a (49-mer DNA duplex 25): 2–3 times; Growth percentage of most cell lines, single dose screening [5]: less than 50% |
| COc1cc(COC(C)=O)c(B2OC(C)(C)C(C)(C)O2)c(COC(C)=O)c1 [2b, (5-Methoxy-2-(4,4,5,5-tetramethyl-1,3,2-dioxaborolan-2-yl)-1,3-phenylene)bis(methylene) diacetate] | – | – | 480 min | 9.1 ± 0.6 10^−5 s^−1 | 480 min | – | – | – | – | not cytotoxic | hydrolyzed prior to addition of H2O2 | – | Time to completion of reaction with H2O2 (oxidative deboronation) [1]: not finished within one hour |
| COc1cc(OC)c(CBr)c(B2OC(C)(C)C(C)(C)O2)c1CBr [3a, 2-(2,6-Bis(bromomethyl)-3,5-dimethoxyphenyl)-4,4,5,5-tetramethyl-1,3,2-dioxaborolane] | 17 ± 3% and 17% | – | – | – | – | – | – | – | – | – | – | not stable and easily decomposed even at 0 °C | – |
| COc1c(CBr)c(B2OC(C)(C)C(C)(C)O2)c(CBr)c(OC)c1OC [4a, 2-(2,6-Bis(bromomethyl)-3,4,5-trimethoxyphenyl)-4,4,5,5-tetramethyl-1,3,2-dioxaborolane] | 0% | – | – | – | – | – | – | – | – | not cytotoxic | – | more stable than 3a | DNA ICL cross-linking yield with H2O2 (49-mer DNA duplex 25; 2 mM compound, 2 mM H2O2, duplex 25, pH 8 phosphate buffer, 37 °C): 0%; ICL yield after incubation of ICL products at pH 6 (49-mer DNA duplex 25; ICLs generated at pH 6, then incubated at pH 6, 37 °C, 24 h): remained unchanged; ICL yield after incubation of ICL products at pH 8 (49-mer DNA duplex 25; ICLs generated at pH 6, then incubated at pH 8, 37 °C, 24 h): 3.0 ± 0.5%; ICL yield of ICL products generated with 4a at pH 6 (49-mer DNA duplex 25; duplex 25, generated at pH 6, before further incubation): 16.6 ± 1.0%; DNA ICL product formation at pH 7 or higher pH (49-mer DNA duplex 25; with H2O2, pH 7 or higher): not formed |
| CC1(C)OB(c2c(CBr)cc(O)cc2CBr)OC1(C)C [5a, 3,5-Bis(bromomethyl)-4-(4,4,5,5-tetramethyl-1,3,2-dioxaborolan-2-yl)phenol] | – | 300 min | 40 min | 61.7 ± 3.2 10^−5 s^−1 | 40 min | 58.3 ± 4.3 10^−5 s^−1 | no significant toxicity | 3.8 µM | induction of DNA damage response | – | – | relatively stable | ICL formation rate constant relative to 1a (49-mer DNA duplex 25): 2–3 times |
| CC(=O)OCc1cc(O)cc(COC(C)=O)c1B1OC(C)(C)C(C)(C)O1 [5b, (5-Hydroxy-2-(4,4,5,5-tetramethyl-1,3,2-dioxaborolan-2-yl)-1,3-phenylene)bis(methylene) diacetate] | – | – | 480 min | 8.3 ± 0.5 10^−5 s^−1 | 480 min | – | – | – | – | – | hydrolyzed prior to addition of H2O2 | – | Time to completion of reaction with H2O2 (oxidative deboronation) [1]: not finished within one hour |
| O=C(O)CCCc1ccc(N(CCCl)CCCl)cc1 [Chlorambucil, chlorambucil] | – | – | – | – | – | – | – | – | – | – | – | – | IC50 (breast cancer MDA-MB-468): 34.4 µM |
| N[C@@H](Cc1ccc(N(CCCl)CCCl)cc1)C(=O)O [Melphalan, melphalan] | – | – | – | – | – | – | – | – | – | – | – | – | IC50 (breast cancer MDA-MB-468): 48.7 µM |
